Here are results for 40 compounds from ChEMBL document CHEMBL1134773, “Design and synthesis of potent and selective alpha(4)beta(7) integrin antagonists” (J Med Chem, 2001).

The structures appear in SMILES notation.

One assay deals with T1, Integrin alpha-4/beta-7 (Homo sapiens) (UniProt P13612+P26010). In words: Inhibition of alpha4-beta7 lymphoma cell binding to CHO-VCAM-1 cells. Format: cell-based.
Turning to `NC(=O)C[C@@H]1NC(=O)CNC(=O)[C@@H](Cc2ccccc2)NC(=O)[C@@H](Cc2c[nH]cn2)NC(=O)[C@@H](CCC(=O)O)NC1=O`, the Adhesion was 93%.

The next assay has as its target T1, Integrin alpha-4/beta-7 (Homo sapiens). In words: Ability to inhibit adhesion of alpha4-beta7 integrin expressing 38-beta7 lymphoma cells to chinese hamster ovary (CHO) cells stably transfected with MAdCAM-1. Format: cell-based. In a few lines: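 38-β7 lymphoma cells (α4β7+) labelled 30 min at 37 °C with 12 μg/mL H33342, then 8×10^5/mL in buffer with 1.0 mM Ca2+/Mg2+. Preincubated 10 min at 37 °C with peptide at 1 mg/mL final. Allowed to adhere 30 min at 37 °C to confluent MAdCAM-1-transfected CHO monolayers (seeded 24 h before). Nonadherent cells removed by inverse centrifugation. Result given as % of medium control, mean of two experiments.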
The compound `CC(C)C[C@@H]1NC(=O)[C@H](C)NC(=O)[C@H]2CCCN2C(=O)[C@H]([C@@H](C)O)NC(=O)[C@@H](CC(=O)O)NC1=O` gave an Adhesion of 89%.

Take `C[C@H]1NC(=O)[C@H]2CCCN2C(=O)[C@@H](CC(=O)O)NC(=O)[C@H]([C@@H](C)O)NC(=O)[C@@H](CC(=O)O)NC(=O)[C@@H](c2ccccc2)NC1=O`: the Adhesion is 114%.

With `CC(C)C[C@@H]1NC(=O)[C@@H](CC(=O)O)NC(=O)[C@H]2CCCN2C(=O)[C@@H](C)NC(=O)[C@H]([C@@H](C)O)NC(=O)[C@@H](CC(=O)O)NC1=O`, the Adhesion was determined as 115%.

`CC(C)C[C@@H]1NC(=O)[C@@H]([C@@H](C)O)NC(=O)[C@H]2CCCN2C(=O)[C@@H](C)NC(=O)[C@H]([C@@H](C)O)NC(=O)[C@@H](CC(=O)O)NC1=O` returned an Adhesion of 49%.

Turning to `CC(C)C[C@@H]1NC(=O)[C@H]2CCCN2C(=O)[C@H](C)NC(=O)[C@@H](C)NC(=O)[C@H]([C@@H](C)O)NC(=O)[C@@H](CC(=O)O)NC1=O`, the Adhesion was 30%.

For the compound `CC(C)C[C@@H]1NC(=O)[C@@H](Cc2ccc(O)cc2)NC(=O)[C@H]2CCCN2C(=O)[C@@H](CCCCN)NC(=O)[C@H]([C@@H](C)O)NC(=O)[C@@H](CC(=O)O)NC1=O`, the Adhesion came to 81%.

`CC(C)C[C@@H]1NC(=O)[C@@H](CC(=O)O)NC(=O)[C@H]2CCCN2C(=O)[C@@H](CCCCN)NC(=O)[C@H]([C@@H](C)O)NC(=O)[C@@H](CC(=O)O)NC1=O` registered an Adhesion of 102%.

Turning to `CC(C)C[C@@H]1NC(=O)[C@@H](C)NC(=O)[C@H]2CCCN2C(=O)[C@@H](C)NC(=O)[C@H](C(C)C)NC(=O)[C@@H](CC(=O)O)NC1=O`, the Adhesion was found to be 50%.

Turning to `CC(C)C[C@@H]1NC(=O)[C@@H](Cc2ccccc2)NC(=O)[C@@H](Cc2ccccc2)NC(=O)[C@@H](CC(=O)O)NC(=O)[C@H]([C@@H](C)O)NC(=O)[C@@H](CC(=O)O)NC1=O`, the Adhesion worked out at 56%.

In turn, `CC(C)C[C@@H]1NC(=O)[C@H](C)NC(=O)[C@@H](C)NC(=O)[C@@H]([C@@H](C)O)NC(=O)[C@@H](CC(=O)O)NC1=O` yielded an Adhesion of 85%.

In turn, `CC(C)C[C@@H]1NC(=O)[C@@H](CC(=O)O)NC(=O)[C@@H](CC(=O)O)NC(=O)[C@@H](C)NC(=O)[C@H]([C@@H](C)O)NC(=O)[C@@H](CC(=O)O)NC1=O` yielded an Adhesion of 99%.

The compound `CC(C)C[C@@H]1NC(=O)[C@@H](C)NC(=O)[C@H]2CCCN2C(=O)[C@@H](C)NC(=O)[C@H]([C@@H](C)O)NC(=O)[C@@H](CC(=O)O)NC1=O` came in with an Adhesion of 7%.

For `C[C@H]1NC(=O)[C@H]2CCCN2C(=O)[C@@H](CC(=O)O)NC(=O)[C@H]([C@@H](C)O)NC(=O)[C@@H](CC(=O)O)NC(=O)[C@H](Cc2ccccc2)NC1=O`, the Adhesion is 102%.

In turn, `CC(C)C[C@@H]1NC(=O)[C@H]2CCCN2C(=O)[C@@H](C)NC(=O)[C@H]([C@@H](C)O)NC(=O)[C@@H](CC(=O)O)NC1=O` returned an Adhesion of 74%.

For the compound `CC(C)[C@@H]1NC(=O)[C@@H](C)NC(=O)[C@H]2CCCN2C(=O)[C@@H](C)NC(=O)[C@H]([C@@H](C)O)NC(=O)[C@@H](CC(=O)O)NC1=O`, the Adhesion was 97%.

As for `CC(C)C[C@@H]1NC(=O)[C@@H](C)NC(=O)[C@H]2CCCN2C(=O)[C@@H](CC(=O)O)NC(=O)[C@H]([C@@H](C)O)NC(=O)[C@@H](CC(=O)O)NC1=O`, the Adhesion was determined as 47%.

In the case of `CC(C)C[C@@H]1NC(=O)[C@@H](C)NC(=O)[C@H]2CCCN2C(=O)[C@@H](CC(=O)O)NC(=O)[C@H](C(C)C)NC(=O)[C@@H](CC(=O)O)NC1=O`, the Adhesion came out at 40%.

In turn, `CC(C)C[C@@H]1NC(=O)[C@@H](CC(=O)O)NC(=O)[C@H]2CCCN2C(=O)[C@@H](Cc2c[nH]c3ccccc23)NC(=O)[C@H]([C@@H](C)O)NC(=O)[C@@H](CC(=O)O)NC1=O` yielded an Adhesion of 87%.

For `CC(C)C[C@@H]1NC(=O)[C@@H](C)NC(=O)[C@H]2CCCN2C(=O)[C@@H](C)NC(=O)CNC(=O)[C@@H](CC(=O)O)NC1=O`, the Adhesion turned out to be 91%.

Compound `CC(C)C[C@@H]1NC(=O)[C@@H](CCC(=O)O)NC(=O)[C@H]2CCCN2C(=O)[C@@H](C)NC(=O)[C@H]([C@@H](C)O)NC(=O)[C@@H](CC(=O)O)NC1=O` came in with an Adhesion of 65%.

In turn, `NC(=O)C[C@@H]1NC(=O)CNC(=O)[C@@H](Cc2ccccc2)NC(=O)[C@@H](Cc2c[nH]cn2)NC(=O)[C@@H](CCC(=O)O)NC1=O` showed an Adhesion of 100%.

With `CC[C@H](C)[C@@H]1NC(=O)[C@H](C)NC(=O)[C@@H](C)NC(=O)[C@H]([C@@H](C)O)NC(=O)[C@@H](CC(=O)O)NC1=O`, the Adhesion came to 137%.

With `CC(C)C[C@@H]1NC(=O)[C@@H](CCCN=C(N)N)NC(=O)[C@H]2CCCN2C(=O)[C@@H](C)NC(=O)[C@H]([C@@H](C)O)NC(=O)[C@@H](CC(=O)O)NC1=O`, the Adhesion is 26%.

`CC(C)C[C@@H]1NC(=O)[C@@H](Cc2ccc(C(=O)c3ccccc3)cc2)NC(=O)[C@H]2CCCN2C(=O)[C@@H](CC(=O)O)NC(=O)[C@H]([C@@H](C)O)NC(=O)[C@@H](CC(=O)O)NC1=O` gave an Adhesion of 10%.

As for `C[C@H]1NC(=O)[C@H]2CCCN2C(=O)[C@@H](CC(=O)O)NC(=O)[C@H]([C@@H](C)O)NC(=O)[C@@H](CC(=O)O)NC(=O)[C@H](c2ccccc2)NC1=O`, the Adhesion turned out to be 98%.

In turn, `CC(C)C[C@@H]1NC(=O)[C@@H](C)NC(=O)[C@H](C)NC(=O)[C@H]2CCCN2C(=O)[C@H]([C@@H](C)O)NC(=O)[C@@H](CC(=O)O)NC1=O` gave an Adhesion of 111%.

Turning to `CC(C)C[C@@H]1NC(=O)[C@@H](C)NC(=O)[C@H]2CCCN2C(=O)[C@@H](C)NC(=O)[C@H](CO)NC(=O)[C@@H](CC(=O)O)NC1=O`, the Adhesion worked out at 90%.

The compound `CC(C)C[C@@H]1NC(=O)C(C2CCCCC2)NC(=O)[C@H]2CCCN2C(=O)[C@@H](CC(=O)O)NC(=O)[C@H]([C@@H](C)O)NC(=O)[C@@H](CC(=O)O)NC1=O` (stereo partly specified) yielded an Adhesion of 58%.

The compound `CC[C@H](C)[C@H]1NC(=O)[C@H](C)NC(=O)[C@@H](C)NC(=O)[C@H]([C@@H](C)O)NC(=O)[C@@H](CC(=O)O)NC1=O` (stereo in doubt; P6) returned an Adhesion of 63%.

`CC(C)C[C@@H]1NC(=O)[C@@H](CC(=O)O)NC(=O)[C@@H](Cc2ccccc2)NC(=O)[C@@H](C)NC(=O)[C@H]([C@@H](C)O)NC(=O)[C@@H](CC(=O)O)NC1=O` showed an Adhesion of 86%.

On to `CSCC[C@H]1NC(=O)[C@H]([C@@H](C)O)NC(=O)[C@@H](CC(=O)O)NC(=O)[C@H](CC(C)C)NC(=O)[C@@H](CC(=O)O)NC(=O)[C@H]2CCCN2C1=O`, for which the Adhesion is 83%.

On to `CC(C)C[C@@H]1NC(=O)[C@@H](C)NC(=O)[C@@H](Cc2ccccc2)NC(=O)[C@@H](CC(=O)O)NC(=O)[C@H]([C@@H](C)O)NC(=O)[C@@H](CC(=O)O)NC1=O`, for which the Adhesion turned out to be 63%.

Turning to `C[C@H]1NC(=O)[C@H]2CCCN2C(=O)[C@@H](C)NC(=O)[C@H]([C@@H](C)O)NC(=O)[C@@H](CC(=O)O)NC(=O)CNC1=O`, the Adhesion came to 105%.

On to `CC(C)C[C@@H]1NC(=O)[C@@H](CC(=O)O)NC(=O)[C@H]2CCCN2C(=O)[C@@H](Cc2ccc(O)cc2)NC(=O)[C@H]([C@@H](C)O)NC(=O)[C@@H](CC(=O)O)NC1=O`, for which the Adhesion stood at 76%.

The compound `CC(C)C[C@@H]1NC(=O)[C@@H](Cc2ccccc2)NC(=O)[C@H]2CCCN2C(=O)[C@@H](CCCCN)NC(=O)[C@H]([C@@H](C)O)NC(=O)[C@@H](CC(=O)O)NC1=O` showed an Adhesion of 85%.

With `CC[C@H](C)[C@@H]1NC(=O)[C@@H](C)NC(=O)[C@H]2CCCN2C(=O)[C@@H](C)NC(=O)[C@H]([C@@H](C)O)NC(=O)[C@@H](CC(=O)O)NC1=O`, the Adhesion was determined as 64%.

In the case of `CC(C)C[C@@H]1NC(=O)[C@@H](C)NC(=O)[C@H](C)NC(=O)[C@@H](C)NC(=O)[C@H]([C@@H](C)O)NC(=O)[C@@H](CC(=O)O)NC1=O`, the Adhesion was 85%.

Compound `CC[C@H](C)[C@H]1NC(=O)[C@H](C)NC(=O)[C@@H](C)NC(=O)[C@H]([C@@H](C)O)NC(=O)[C@@H](CC(=O)O)NC1=O` (stereo in doubt; P1) displayed an Adhesion of 100%.

As for `CC(C)C[C@@H]1NC(=O)[C@@H]2Cc3ccccc3CN2C(=O)[C@H]2CCCN2C(=O)[C@@H](CC(=O)O)NC(=O)[C@H]([C@@H](C)O)NC(=O)[C@@H](CC(=O)O)NC1=O`, the Adhesion is 9%.

In turn, `CC(C)C[C@@H]1NC(=O)[C@@H](CC(=O)O)NC(=O)[C@H]2CCCN2C(=O)[C@@H](Cc2ccccc2)NC(=O)[C@H]([C@@H](C)O)NC(=O)[C@@H](CC(=O)O)NC1=O` returned an Adhesion of 100%.
